How the values were obtained:
[1] = target: T1, Alpha-1D adrenergic receptor (Rattus norvegicus) (UniProt P23944); assay: Antagonist activity at Alpha-1D adrenoceptor in Wistar rat thoracic aorta assessed as inhibition of (-)-noradrenaline-induced contraction after 30 mins; format: functional, tissue-based
T1 sequence (whole entry): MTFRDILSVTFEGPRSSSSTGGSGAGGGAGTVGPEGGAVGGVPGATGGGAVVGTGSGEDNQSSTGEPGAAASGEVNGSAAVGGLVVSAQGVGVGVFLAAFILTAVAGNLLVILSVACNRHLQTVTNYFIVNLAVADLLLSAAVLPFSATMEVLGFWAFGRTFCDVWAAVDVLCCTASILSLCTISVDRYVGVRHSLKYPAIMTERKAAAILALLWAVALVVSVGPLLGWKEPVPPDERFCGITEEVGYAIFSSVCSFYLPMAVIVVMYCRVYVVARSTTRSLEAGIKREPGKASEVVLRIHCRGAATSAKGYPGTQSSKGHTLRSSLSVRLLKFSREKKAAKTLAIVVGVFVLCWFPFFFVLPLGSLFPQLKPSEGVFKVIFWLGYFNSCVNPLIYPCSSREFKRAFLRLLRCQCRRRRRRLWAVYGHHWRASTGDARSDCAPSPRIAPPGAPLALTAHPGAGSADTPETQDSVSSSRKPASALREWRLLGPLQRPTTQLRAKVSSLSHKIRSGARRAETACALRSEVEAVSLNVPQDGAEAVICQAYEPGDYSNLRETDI

[2] = target: T2, Alpha-1B adrenergic receptor (Rattus norvegicus) (UniProt P15823); assay: Antagonist activity at alpha1B adrenoceptor in Wistar rat spleen assessed as inhibition of (-)-phenylephrine-induced contraction after 30 mins; format: functional, tissue-based
T2 sequence (whole entry): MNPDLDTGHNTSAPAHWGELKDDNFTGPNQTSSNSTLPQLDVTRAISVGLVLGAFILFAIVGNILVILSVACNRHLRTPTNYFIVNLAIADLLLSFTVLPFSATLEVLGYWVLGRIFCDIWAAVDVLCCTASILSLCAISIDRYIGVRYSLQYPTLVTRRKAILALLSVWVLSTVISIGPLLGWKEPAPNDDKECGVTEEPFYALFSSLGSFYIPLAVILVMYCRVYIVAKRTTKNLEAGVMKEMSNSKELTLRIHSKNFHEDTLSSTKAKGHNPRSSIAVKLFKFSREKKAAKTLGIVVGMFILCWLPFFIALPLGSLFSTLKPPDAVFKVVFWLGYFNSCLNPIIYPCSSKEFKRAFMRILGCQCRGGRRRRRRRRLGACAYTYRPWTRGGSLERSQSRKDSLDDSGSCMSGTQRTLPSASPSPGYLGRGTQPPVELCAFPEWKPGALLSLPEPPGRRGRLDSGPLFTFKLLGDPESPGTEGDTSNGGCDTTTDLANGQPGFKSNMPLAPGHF

[3] = target: T3, Alpha-1D adrenergic receptor (Homo sapiens, UniProt P25100); assay: Displacement of [3H]prazosin from human cloned alpha1D adrenoceptor expressed in CHO cells; format: cell-based
T3 sequence (P25100 whole entry): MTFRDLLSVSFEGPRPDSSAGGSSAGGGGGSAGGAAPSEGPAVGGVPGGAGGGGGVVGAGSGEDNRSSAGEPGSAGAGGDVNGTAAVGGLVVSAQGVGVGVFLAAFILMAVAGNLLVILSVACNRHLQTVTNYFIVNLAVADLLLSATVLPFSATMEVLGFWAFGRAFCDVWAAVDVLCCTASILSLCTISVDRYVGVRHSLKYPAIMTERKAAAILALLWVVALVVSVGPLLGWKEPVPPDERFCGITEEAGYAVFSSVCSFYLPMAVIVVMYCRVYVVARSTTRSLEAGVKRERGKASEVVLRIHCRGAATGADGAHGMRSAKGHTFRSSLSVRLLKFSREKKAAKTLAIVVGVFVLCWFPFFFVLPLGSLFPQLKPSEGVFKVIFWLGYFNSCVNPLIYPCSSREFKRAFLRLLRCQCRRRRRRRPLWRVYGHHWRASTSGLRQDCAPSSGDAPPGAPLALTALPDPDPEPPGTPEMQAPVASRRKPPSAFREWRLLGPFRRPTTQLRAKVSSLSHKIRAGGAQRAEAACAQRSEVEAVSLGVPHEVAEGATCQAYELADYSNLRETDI
In short: (§1)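 [3H]prazosin binding to cloned human α1-adrenoceptor subtypes expressed in CHO cell membranes. Affinity reported as pKi for each subtype.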

[4] = target: T4, 5-hydroxytryptamine receptor 1A (Homo sapiens, UniProt P08908); assay: Displacement of [3H]8-OH-DPAT from human cloned 5HT1A receptor expressed in human HeLa cells; format: cell-based
T4 sequence (P08908 whole entry): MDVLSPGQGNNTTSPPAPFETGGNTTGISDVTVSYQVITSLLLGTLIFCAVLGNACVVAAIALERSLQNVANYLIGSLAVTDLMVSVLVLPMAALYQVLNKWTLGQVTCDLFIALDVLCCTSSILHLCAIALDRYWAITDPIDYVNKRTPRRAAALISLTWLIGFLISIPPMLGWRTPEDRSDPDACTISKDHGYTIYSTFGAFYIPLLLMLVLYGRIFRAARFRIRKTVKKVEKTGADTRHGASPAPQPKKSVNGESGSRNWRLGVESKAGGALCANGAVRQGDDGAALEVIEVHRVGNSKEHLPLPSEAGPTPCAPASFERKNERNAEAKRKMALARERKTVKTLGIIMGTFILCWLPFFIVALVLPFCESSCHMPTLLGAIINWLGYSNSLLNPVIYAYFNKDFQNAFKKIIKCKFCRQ

[5] = target: T5, Alpha-1A adrenergic receptor (Homo sapiens, UniProt P35348); assay: Displacement of [3H]prazosin from human cloned alpha1A adrenoceptor expressed in CHO cells; format: cell-based; in short: as §1
T5 sequence (P35348 whole entry): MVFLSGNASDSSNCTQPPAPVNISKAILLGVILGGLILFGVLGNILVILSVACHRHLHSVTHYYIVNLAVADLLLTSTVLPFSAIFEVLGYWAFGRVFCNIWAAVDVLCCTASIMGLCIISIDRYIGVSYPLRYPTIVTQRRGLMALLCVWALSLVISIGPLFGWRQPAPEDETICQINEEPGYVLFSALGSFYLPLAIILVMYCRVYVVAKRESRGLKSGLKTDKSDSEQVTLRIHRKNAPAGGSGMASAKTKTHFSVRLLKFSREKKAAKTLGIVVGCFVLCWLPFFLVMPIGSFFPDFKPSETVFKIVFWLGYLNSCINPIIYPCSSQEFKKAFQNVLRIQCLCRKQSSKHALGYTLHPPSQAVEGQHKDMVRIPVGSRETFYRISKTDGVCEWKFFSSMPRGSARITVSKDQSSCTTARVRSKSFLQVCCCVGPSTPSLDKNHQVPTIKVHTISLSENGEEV

Row | Compound | pKb [1] | pKb [2] | Ki [3] | Ki [4] | Ki [5]
1 | COc1ccccc1OCCNC[C@@H]1COC(c2ccccc2)(c2ccccc2)CO1 | 7.71 | 6.81 | 102 nM | 7.59 nM | 74.1 nM
2 | COc1cccc(OC)c1OCCNC[C@@H]1COC(c2ccccc2)(c2ccccc2)CO1 | 7.38 | 5.74 | 170 nM | 229 nM | 89.1 nM
3 | c1ccc(OCCNC[C@@H]2COCC(c3ccccc3)(c3ccccc3)O2)cc1 | 7.6 | 7.84 | 3.63 nM | 0.589 nM | 170 nM
4 | COc1ccccc1OCCNC[C@@H]1COCC(c2ccccc2)(c2ccccc2)O1 | 8.32 | 6.86 | 1.15 nM | 0.661 nM | 27.5 nM
5 | COc1cccc(OC)c1OCCNC[C@@H]1COCC(c2ccccc2)(c2ccccc2)O1 | 7.22 | 6.24 | 66.1 nM | 1.41 nM | 339 nM
6 | c1ccc(OCCNC[C@@H]2COC(c3ccccc3)(c3ccccc3)CO2)cc1 | 7.19 | 6.28 | 126 nM | 37.2 nM | 224 nM
7 | c1ccc(OCCNC[C@@H]2CO[C@H](c3ccccc3)CO2)cc1 (relative stereo) | 7.05 | 6.68 | 355 nM | 25.7 nM | > 1000 nM
8 | COc1ccccc1OCCNC[C@@H]1COC[C@H](c2ccccc2)O1 (relative stereo) | 7.2 | 7.4 | 43.7 nM | 4.17 nM | 200 nM
9 | c1ccc(OCCNC[C@@H]2COC[C@@H](c3ccccc3)O2)cc1 (relative stereo) | 6.38 | 6.88 | 155 nM | 52.5 nM | 407 nM
10 | COc1cccc(OC)c1OCCNC[C@@H]1CO[C@H](c2ccccc2)CO1 (relative stereo) | 6.08 | 6.7 | > 1000 nM | 257 nM | > 1000 nM
11 | c1ccc(OCCNC[C@@H]2COC[C@H](c3ccccc3)O2)cc1 (relative stereo) | 6.77 | 7.12 | 72.4 nM | 53.7 nM | > 1000 nM
12 | COc1ccccc1OCCNC[C@@H]1COC[C@@H](c2ccccc2)O1 (relative stereo) | 7.83 | 7.96 | 31.6 nM | 6.03 nM | 87.1 nM
13 | COc1cccc(OC)c1OCCNC[C@@H]1COC[C@@H](c2ccccc2)O1 (relative stereo) | 7.11 | 5.75 | > 1000 nM | 417 nM | > 1000 nM
14 | COc1cccc(OC)c1OCCNC[C@@H]1COC[C@H](c2ccccc2)O1 (relative stereo) | 6.55 | 5.84 | > 1000 nM | > 1000 nM | 468 nM
15 | COc1cccc(OC)c1OCCNC[C@@H]1CO[C@@H](c2ccccc2)CO1 (relative stereo) | 7.26 | 7.02 | > 1000 nM | 234 nM | 513 nM
16 | COc1ccccc1OCCNC[C@@H]1CO[C@@H](c2ccccc2)CO1 (relative stereo) | 7.48 | 7.44 | 97.7 nM | 38.9 nM | 158 nM
17 | COc1ccccc1OCCNC[C@@H]1CO[C@H](c2ccccc2)CO1 (relative stereo) | 6.84 | 6.89 | 16.2 nM | 3.47 nM | 437 nM
18 | c1ccc(OCCNC[C@@H]2CO[C@@H](c3ccccc3)CO2)cc1 (relative stereo) | 6.56 | 6.97 | > 1000 nM | 148 nM | 537 nM

— ChEMBL document CHEMBL1140161, “Structure-activity relationships in 1,4-benzodioxan-related compounds. 9. From 1,4-benzodioxane to 1,4-dioxane ring as a promising template of novel alpha1D-adrenoreceptor antagonists, 5-HT1A full agonists, and cytotoxic agents” (J Med Chem, 2008)
